Experiments:
[1] = system: murine macrophages (cell line J774); assay: Viability assay of murine macrophages; type: cell-based; conditions: murine macrophages vs T. b. brucei
Procedure, shortened: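 J774 murine macrophages were grown in DMEM with 10% FBS, penicillin and streptomycin at 37 °C in 5% CO2. Cells were exposed to 7 concentrations of test compound, each in triplicate, for 24 h, and viability was measured with WST-1 reagent as % of DMSO-treated control. EC50 was derived by fitting a sigmoidal Hill equation; SD.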

[2] = system: Bloodstream T. b. brucei (strain 427) cell line 449; assay: Viability assay of bloodstream trypanosomes; type: cell-based; conditions: Trypanosoma brucei, 24 h
Procedure, shortened: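 Bloodstream parasites at 5 × 10^5 cells/mL in HMI-9 with 10% FBS received test compound (5 μM final; nifurtimox 15 μM) or 1% DMSO, in triplicate, for 24 h at 37 °C and 5% CO2. Cells were diluted into PBS with 1% glucose, stained with propidium iodide (2 μg/mL) and counted by flow cytometry. Viability is the % of the DMSO-control cell count. EC50 came from 7-point curves (triplicates) fitted to a sigmoidal Hill equation; SD.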

[3] = system: Bloodstream T. b. brucei; assay: Inhibition of glucose uptake; type: cell-based, Trypanosoma brucei brucei; conditions: 30 min
[4] = system: Bloodstream T. b. brucei; assay: Glucose consumption; type: cell-based, Trypanosoma brucei brucei; conditions: compound at its EC50, 4 h
Procedure, shortened: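 Bloodstream T. b. brucei were seeded at 5.3–5.8 × 10^6 parasites/mL in HMI-9 with 10% FBS (37 °C, 5% CO2). They were exposed for 4 h to test compound at a fixed concentration, or to suramin 78 nM, ebselen 5 μM, tri-thiazol 0.31 μM or 1% DMSO vehicle. Viable cells were counted in a Neubauer chamber, cells were spun down at 2000 g for 10 min, and supernatant glucose was measured on an analyzer. Consumption is given as g/L per million cells per hour; triplicates, SD.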

[5] = system: redox biosensor hGrx-roGFP2 in bloodstream T. b. brucei; assay: Intracellular redox changes in T. brucei redox reporter cell line; type: cell-based, Trypanosoma brucei brucei; conditions: for oxidation of the biosensor: 4 h, 0.54 μM 13, 1.49 μM 15, 78 nM suramin, 25 μM menadione
Procedure, shortened: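 The strain 427 line 449 bloodstream reporter line expresses hGrx-roGFP2, induced with 1 μg/mL oxytetracycline for 24 h. Parasites at 2 × 10^6/mL were treated for 4 h at 37 °C with test compound, 25 μM menadione, 78 nM suramin or 1% DMSO. A parallel sample then received 1 mM DTT for 15 min. Cells were stained with PI (2 μg/mL) and GFP (530/40 nm) was read on PI-negative cells by flow cytometry. Values are % biosensor reduction versus DMSO without DTT; triplicates, SD.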

## CC1CS(=O)(=O)CCN1/N=C/c1ccc([N+](=O)[O-])o1 (centres unmarked) [NFX, nifurtimox]
[1]
  selectivity index (SI): ~10
[2]; read-out: EC50 against T. b. brucei
  EC50: ~10 µM
[2]; read-out: Parasite survival
  viability at 15 µM: 28.2 ± 5.5%
[3]; 5X EC50 (13 2.7 μM, 15 7.45 μM, nifurtimox 50 μM)
  glucose uptake compared to vehicle treated cells: A similar outcome

## O=C(CCc1ccc(O)cc1)c1c(O)cc(O)cc1O [phloretin]
[3]; 500 μM
  reduction of glucose uptake: 63%

## Cc1ccc(C(=O)Nc2ccc(S(=O)(=O)O)c3cc(S(=O)(=O)O)cc(S(=O)(=O)O)c23)cc1NC(=O)c1cccc(NC(=O)Nc2cccc(C(=O)Nc3cc(C(=O)Nc4ccc(S(=O)(=O)O)c5cc(S(=O)(=O)O)cc(S(=O)(=O)O)c45)ccc3C)c2)c1 [suramin]
[4]; vs DMSO
  capacity to metabolize glucose compared to the control condition: < 30%
[5]
  oxidation of the biosensor: did not induce redox changes

## O=c1c2ccccc2[se]n1-c1ccccc1 [ebselen]
[4]
  reduction of glucose consumption vs vehicle: 44%
[4]; not statistically significant
  anti-proliferative activity with respect to the DMSO control: some anti-proliferative activity

## CC1=CC(=O)c2ccccc2C1=O [menadione]
[5]
  oxidation of the biosensor: 60%
[5]; after 4 h treatment, 15 min with 1 mM DTT
  reversal of biosensor oxidation by DTT: fully reversible

From article PMC5565762 (International Journal for Parasitology: Drugs and Drug …, 2017)
